Test results: ChEMBL document CHEMBL4145531, “Synthesis of novel Chlorin e6-curcumin conjugates as photosensitizers for photodynamic therapy against pancreatic carcinoma” (Eur J Med Chem, 2018)
The source made the active and inactive calls. The calls are words filed in the database; no cut-off is given here.

Tests used:
[1] = Induction of singlet oxygen production in DMSO assessed as DPBF absorption intensity (reference value: 100%); type: functional
Method in brief: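 DPBF (50 µM in DMSO) was mixed with 1 µM photosensitizer in the dark. Samples were irradiated at 660 nm, 50 mW, 2 J/cm² for 40 s. Singlet oxygen was read as the decay of normalized DPBF absorbance at 418 nm relative to a DPBF-only control.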

ASPC1 [2] = assay: Phototoxicity in human AsPC1 cells assessed as reduction in cell viability preincubated for 3 hrs followed by 9 J/cm2 laser light irradiation and measured after 72 hrs by MTT assay; type: functional, cell-based; conditions: ASPC1, light or radiation study
Method in brief: (§1)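 Cells were seeded at 5.0 x 10^3 per well and incubated overnight at 37 °C. AsPC-1 was in RPMI-1640 and MIA PaCa-2/PANC-1 in DMEM, with 10% FBS. Cells took up compound for 3h, then received 660 nm laser light (50 mW, 9 J/cm²).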

[3] = Solubility of the compound in 2% DMSO/98% de-ionized water at 8.4 uM; type: physicochemical; conditions: buffer
[4] = Selectivity index, ratio of IC50 for dark toxicity in human AsPC1 cells to IC50 for phototoxicity in human AsPC1 cells; type: cell-based; conditions: read-out: Ratio IC50
Method in brief: (§2)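 The ratio is the dark-toxicity IC50 over the phototoxicity IC50 in the same cell line, both from 72h MTT. The dark arm received no light. The photo arm was irradiated at 660 nm, 50 mW, 9 J/cm² after 3h compound exposure.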

[5] = Dark toxicity in human PANC1 cells assessed as reduction in cell viability after 72 hrs by MTT assay; type: cell-based, PANC-1
Method in brief: (§3)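 AsPC-1 cells were grown in RPMI-1640, and MIA PaCa-2 and PANC-1 in DMEM, each with 10% FBS and 1% penicillin/streptomycin. 5.0 x 10^3 cells were seeded and left overnight at 37 °C. They were exposed to 0-300 µM compound for 3h without laser irradiation, then held 72h in the dark at 37 °C, 5% CO₂. Viability was read by MTT.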

[6] = Selectivity index, ratio of IC50 for dark toxicity in human PANC1 cells to IC50 for phototoxicity in human PANC1 cells; type: cell-based, PANC-1; conditions: read-out: Ratio IC50; method in brief: as §2
[7] = Dark toxicity in human MIAPaCa2 cells assessed as reduction in cell viability after 72 hrs by MTT assay; type: cell-based, MIA PaCa-2; method in brief: as §3
[8] = Dark toxicity in human AsPC1 cells assessed as reduction in cell viability after 72 hrs by MTT assay; type: cell-based; method in brief: as §3
MIA PaCa-2 [9] = assay: Phototoxicity in human MIAPaCa2 cells assessed as reduction in cell viability preincubated for 3 hrs followed by 9 J/cm2 laser light irradiation and measured after 72 hrs by MTT assay; type: functional, cell-based; conditions: MIA PaCa-2, light or radiation study; method in brief: as §1
[10] = Selectivity index, ratio of IC50 for dark toxicity in human MIAPaCa2 cells to IC50 for phototoxicity in human MIAPaCa2 cells; type: cell-based, MIA PaCa-2; conditions: read-out: Ratio IC50; method in brief: as §2
[11] = Drug uptake in human AsPC1 cells at 5 uM after 3 to 24 hrs by FACS analysis; type: ADME, cell-based; conditions: aspc1, 5 µM
Method in brief: (§4)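 AsPC-1 cells (2 x 10^5) were seeded and kept in the dark at 37 °C for 24h. They were then incubated with 5 µM compound for 30 min to 24h. Cells were harvested by trypsin, washed three times in PBS and resuspended in PBS. Uptake was read as mean fluorescence intensity by FACS.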

[12] = Drug uptake in human AsPC1 cells at 5 uM by FACS analysis; type: ADME, cell-based; conditions: aspc1, 5 µM, TDE = time-dependent effect; method in brief: as §4
PANC-1 [13] = assay: Phototoxicity in human PANC1 cells assessed as reduction in cell viability preincubated for 3 hrs followed by 9 J/cm2 laser light irradiation and measured after 72 hrs by MTT assay; type: functional, cell-based; conditions: PANC-1, light or radiation study; method in brief: as §1
[14] = Solubility of the compound in 2% DMSO/98% de-ionized water at 7.7 uM; type: physicochemical; conditions: buffer
MIA PaCa-2 [15] = assay: Potency index, ratio of chlorin e6 IC50 to compound IC50 for phototoxicity in human MIAPaCa2 cells; type: functional
ASPC1 [16] = assay: Phototoxicity in human AsPC1 cells assessed as induction of apoptosis by measuring late apoptotic cells at 40 nM preincubated for 3 hrs followed by 9 J/cm2 laser light irradiation and measured after 24 hrs by Annexin V-FITC/propidium iodide staining based flow cytometry (reference value: 0.41%); type: functional
ASPC1 [17] = assay: Phototoxicity in human AsPC1 cells assessed as induction of apoptosis by measuring live cells at 20 nM preincubated for 3 hrs followed by 9 J/cm2 laser light irradiation and measured after 24 hrs by Annexin V-FITC/propidium iodide staining based flow cytometry (reference value: 91.51%); type: functional
[18] = Drug uptake in human AsPC1 cells at 5 uM up to 0.5 to 24 hrs by FACS analysis; type: ADME, cell-based; conditions: aspc1, 5 µM; method in brief: as §4
ASPC1 [19] = assay: Phototoxicity in human AsPC1 cells assessed as induction of apoptosis by measuring necrotic cells at 20 nM preincubated for 3 hrs followed by 9 J/cm2 laser light irradiation and measured after 24 hrs by Annexin V-FITC/propidium iodide staining based flow cytometry (reference value: 1.03%); type: functional
ASPC1 [20] = assay: Phototoxicity in human AsPC1 cells assessed as induction of apoptosis by measuring live cells at 60 nM preincubated for 3 hrs followed by 9 J/cm2 laser light irradiation and measured after 24 hrs by Annexin V-FITC/propidium iodide staining based flow cytometry (reference value: 91.51%); type: functional
ASPC1 [21] = assay: Potency index, ratio of chlorin e6 IC50 to compound IC50 for phototoxicity in human AsPC1 cells; type: functional
ASPC1 [22] = assay: Phototoxicity in human AsPC1 cells assessed as induction of apoptosis by measuring upregulation of cleaved caspase-9 expression at 20 to 40 nM preincubated for 3 hrs followed by 9 J/cm2 laser light irradiation and measured after 24 hrs by Western blot analysis; type: functional, cell-based
Method in brief: (§5)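 Cells in six-well plates were exposed to compound for 3h and irradiated at 660 nm (50 mW, 9 J/cm²), then incubated 24h. Lysis was on ice in modified RIPA buffer (pH 7.4) with protease inhibitors. After clearing at 10,000g for 10 min at 4 °C, proteins were separated by 10% SDS-PAGE, blotted and detected by ECL.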

[23] = Drug uptake in human AsPC1 cells at 5 uM after 3 hrs by FACS analysis relative to chlorin e6; type: ADME, cell-based; conditions: aspc1, 3 h; method in brief: as §4
[24] = Drug uptake in human AsPC1 cells at 5 uM after 24 hrs by FACS analysis relative to chlorin e6; type: ADME, cell-based; conditions: aspc1, 24 h; method in brief: as §4
ASPC1 [25] = assay: Phototoxicity in human AsPC1 cells assessed as induction of apoptosis by measuring early apoptotic cells at 40 nM preincubated for 3 hrs followed by 9 J/cm2 laser light irradiation and measured after 24 hrs by Annexin V-FITC/propidium iodide staining based flow cytometry (reference value: 7.05%); type: functional
PANC-1 [26] = assay: Potency index, ratio of chlorin e6 IC50 to compound IC50 for phototoxicity in human PANC1 cells; type: functional
ASPC1 [27] = assay: Phototoxicity in human AsPC1 cells assessed as induction of apoptosis by measuring early apoptotic cells at 20 nM preincubated for 3 hrs followed by 9 J/cm2 laser light irradiation and measured after 24 hrs by Annexin V-FITC/propidium iodide staining based flow cytometry (reference value: 7.05%); type: functional
ASPC1 [28] = assay: Phototoxicity in human AsPC1 cells assessed as induction of apoptosis by measuring early apoptotic cells at 60 nM preincubated for 3 hrs followed by 9 J/cm2 laser light irradiation and measured after 24 hrs by Annexin V-FITC/propidium iodide staining based flow cytometry (reference value: 7.05%); type: functional
ASPC1 [29] = assay: Phototoxicity in human AsPC1 cells assessed as induction of apoptosis by measuring downregulation of Bcl2 expression at 20 to 40 nM preincubated for 3 hrs followed by 9 J/cm2 laser light irradiation and measured after 24 hrs by Western blot analysis; type: functional, cell-based; method in brief: as §5
ASPC1 [30] = assay: Phototoxicity in human AsPC1 cells assessed as induction of apoptosis by measuring late apoptotic cells at 60 nM preincubated for 3 hrs followed by 9 J/cm2 laser light irradiation and measured after 24 hrs by Annexin V-FITC/propidium iodide staining based flow cytometry (reference value: 0.41%); type: functional
ASPC1 [31] = assay: Phototoxicity in human AsPC1 cells assessed as induction of apoptosis by measuring necrotic cells at 40 nM preincubated for 3 hrs followed by 9 J/cm2 laser light irradiation and measured after 24 hrs by Annexin V-FITC/propidium iodide staining based flow cytometry (reference value: 1.03%); type: functional
[32] = Solubility of the compound in 2% DMSO/98% de-ionized water at 8.2 uM; type: physicochemical; conditions: buffer
ASPC1 [33] = assay: Phototoxicity in human AsPC1 cells assessed as induction of apoptosis by measuring necrotic cells at 60 nM preincubated for 3 hrs followed by 9 J/cm2 laser light irradiation and measured after 24 hrs by Annexin V-FITC/propidium iodide staining based flow cytometry (reference value: 1.03%); type: functional
ASPC1 [34] = assay: Phototoxicity in human AsPC1 cells assessed as induction of apoptosis by measuring live cells at 40 nM preincubated for 3 hrs followed by 9 J/cm2 laser light irradiation and measured after 24 hrs by Annexin V-FITC/propidium iodide staining based flow cytometry (reference value: 91.51%); type: functional
ASPC1 [35] = assay: Phototoxicity in human AsPC1 cells assessed as induction of apoptosis by measuring late apoptotic cells at 20 nM preincubated for 3 hrs followed by 9 J/cm2 laser light irradiation and measured after 24 hrs by Annexin V-FITC/propidium iodide staining based flow cytometry (reference value: 0.41%); type: functional
ASPC1 [36] = assay: Phototoxicity in human AsPC1 cells assessed as induction of apoptosis by measuring upregulation of Bax expression at 20 to 40 nM preincubated for 3 hrs followed by 9 J/cm2 laser light irradiation and measured after 24 hrs by Western blot analysis; type: functional, cell-based; method in brief: as §5

C=Cc1c(C)c2cc3nc(c(CC(=O)OC)c4[nH]c(cc5nc(cc1[nH]2)C(C)=C5CC)c(C)c4C(=O)NCCCCCCNC(=O)CCCC(=O)Oc1ccc(/C=C/C(=O)CC(=O)/C=C/c2ccc(O)c(OC)c2)cc1OC)C(CCC(=O)OC)C3C (centres undefined)
Activity [1]: 10.1%
IC50 (ASPC1 [2]): 10.1 µM
solubility [3]: Soluble
selectivity ratio [4]: 28.3
IC50 at 72 h [5]: > 300 µM
selectivity ratio [6]: > 6.58
IC50 at 72 h [7]: 265 µM
IC50 at 72 h [8]: 285 µM
IC50 (MIA PaCa-2 [9]): 47.3 µM
selectivity ratio [10]: 5.6
Drug uptake [11]: Active
Drug uptake [12]: Tde
IC50 (PANC-1 [13]): 45.6 µM

C=Cc1c(C)c2cc3nc(c(CC(=O)OC)c4[nH]c(cc5nc(cc1[nH]2)C(C)=C5CC)c(C)c4C(=O)NCCCOCCOCCOCCCNC(=O)CCCC(=O)Oc1ccc(/C=C/C(=O)CC(=O)/C=C/c2ccc(O)c(OC)c2)cc1OC)C(CCC(=O)OC)C3C (centres undefined)
Activity [1]: 12.3%
IC50 (ASPC1 [2]): 5.93 µM
selectivity ratio [4]: 32.5
IC50 at 72 h [5]: > 300 µM
selectivity ratio [6]: > 19.1
IC50 at 72 h [7]: > 300 µM
IC50 at 72 h [8]: 193 µM
IC50 (MIA PaCa-2 [9]): 4.64 µM
selectivity ratio [10]: > 64.7
Drug uptake [11]: Active
Drug uptake [12]: Tde
solubility [14]: Soluble
IC50 (PANC-1 [13]): 15.7 µM

C=Cc1c(C)c2cc3nc(c(CC(=O)OC)c4[nH]c(cc5nc(cc1[nH]2)C(C)=C5CC)c(C)c4C(=O)NCCOCCOCCNC(=O)CCCC(=O)Oc1ccc(/C=C/C(=O)CC(=O)/C=C/c2ccc(O)c(OC)c2)cc1OC)C(CCC(=O)OC)C3C (centres undefined)
Activity [1]: 12.1%
IC50 (ASPC1 [2]): 0.04 µM
Ratio IC50 (MIA PaCa-2 [15]): 452
Activity (ASPC1 [16]): 10.77%
Activity (ASPC1 [17]): 77.38%
selectivity ratio [4]: 4650
IC50 at 72 h [5]: > 300 µM
Drug uptake [18]: Active
selectivity ratio [6]: > 7500
Activity (ASPC1 [19]): 1.43%
IC50 at 72 h [7]: 83 µM
Activity (ASPC1 [20]): 51.45%
Ratio IC50 (ASPC1 [21]): 488
IC50 at 72 h [8]: 186 µM
Activity (ASPC1 [22]): Active
fold change (FC) [23]: 47
fold change (FC) [24]: 29
IC50 (MIA PaCa-2 [9]): 0.035 µM
Activity (ASPC1 [25]): 16.27%
selectivity ratio [10]: 2370
Ratio IC50 (PANC-1 [26]): 247
Activity (ASPC1 [27]): 15.09%
Activity (ASPC1 [28]): 24.82%
Activity (ASPC1 [29]): Active
Activity (ASPC1 [30]): 15.65%
Activity (ASPC1 [31]): 2.22%
solubility [32]: Soluble
Activity (ASPC1 [33]): 8.08%
Drug uptake [12]: Tde
Activity (ASPC1 [34]): 70.74%
Activity (ASPC1 [35]): 6.1%
IC50 (PANC-1 [13]): 0.04 µM
Activity (ASPC1 [36]): Active
